Key:
KB [1] = assay: Increase in adriamycin uptake in modulator-treated cells relative to untreated KB-A1 cells at a concentration of 5 uM; assay type: functional, Homo sapiens
Procedure, shortened: (§1)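 DC-3F/AD or KB-A1 cells (5 × 10⁶/mL) were incubated at 37 °C for 5 h with 50 μM adriamycin plus modulator (2.5–10 μM range). ADR fluorescence of 10 000 cells was read by flow cytometry at 4 °C with 488 nm argon-laser excitation. The value is the increase in mean fluorescence of treated cells over untreated cells.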

DC3F/AD [2] = assay: Increase in adriamycin uptake in modulator-treated cells relative to untreated cells at a concentration of 5 uM; assay type: functional, Cricetulus griseus; procedure, shortened: as §1
DC3F/AD [3] = assay: In vitro activity in DC-3F/AD cell line(Ratio of IC50(actinomycin D alone) / IC50(actinomycin D + modulator) at a concentration of 5 uM
KB [4] = assay: Percent of cell viability remaining after incubating the cells with the modulator alone; assay type: functional, Homo sapiens; design: concentration or dose not given beside the values
Procedure, shortened: (§2)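 Cells were grown with modulator alone for 4 days under the same conditions as the chemosensitivity assay, and read by MTT. Viability = (absorbance with modulator/absorbance of control cells) × 100. "tox" marks viability below 25%.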

DC3F/AD [5] = assay: Percent of cell viability remaining after incubating with a 10 uM concentration; assay type: functional, Cricetulus griseus; procedure, shortened: as §2
DC3F/AD [6] = assay: In vitro activity in DC-3F/AD cell line Ratio of IC50(actinomycin D alone) / IC50(actinomycin D + modulator) at a concentration of 10 uM
DC3F/AD [7] = assay: Increase in adriamycin uptake in modulator-treated cells relative to untreated cells at a concentration of 10 uM; assay type: functional, Cricetulus griseus; procedure, shortened: as §1
KB [8] = assay: In vitro activity in KB-A1 cell line activity expressed as fold reversion (Ratio of IC50(adriamycin alone) / IC50(adriamycin + modulator) at a concentration of 5 uM; assay type: functional, Homo sapiens
Procedure, shortened: (§3)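 Human epidermoid KB-A1 cells (Pgp-overexpressing) were grown in RPMI 1640 with 10% FCS and 10 mM HEPES (pH 7.4). They were exposed for 4 days to adriamycin (nine graded concentrations, in triplicate) with or without 5 μM modulator. IC50 was read by the MTT assay. Fold reversion = IC50(ADR alone)/IC50(ADR + modulator).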

DC3F/AD [9] = assay: Percent of cell viability remaining after incubating the cells with the modulator alone a concentration of 5 uM; assay type: functional, Cricetulus griseus; procedure, shortened: as §2
KB [10] = assay: Compound was evaluated for the in vitro activity in KB-A1 cell line)Activity expressed as fold reversion (Ratio of IC50(adriamycin alone) / IC50(adriamycin + modulator) at a concentration of 5 uM; assay type: functional, Homo sapiens; procedure, shortened: as §3
P388 [11] = assay: Antitumor activity of vincristine against P388 leukemia cell line in mice at a dose of 100 mg/kg.; assay type: functional, Mus musculus
P388 [12] = assay: Antitumor activity of vincristine against P388 leukemia cell line in mice at a dose of 50 mg/kg.; assay type: functional, Mus musculus
KB [13] = assay: Compound was evaluated for the in vitro activity in KB-A1 cell line. Activity expressed as fold reversion (Ratio of IC50(adriamycin alone) / IC50(adriamycin + modulator) at a concentration of 5 uM; assay type: functional, Homo sapiens; procedure, shortened: as §3
P388/VCR = assay: Antitumor activity of vincristine against P388/VCR leukemia in mice at a dose of 50 mg/kg.; assay type: functional, Mus musculus

| Structure (SMILES) | Increase (KB [1]) | Increase (DC3F/AD [2]) | Fold reversion (DC3F/AD [3]) | Viability (KB [4]) [%] | Viability (DC3F/AD [5]) [%] | Fold reversion (DC3F/AD [6]) | Increase (DC3F/AD [7]) | Fold reversion (KB [8]) | Viability (DC3F/AD [9]) [%] | Fold reversion (KB [10]) | T/C (P388 [11]) [%] | T/C (P388 [12]) [%] | Fold reversion (KB [13]) | T/C (P388/VCR) [%] |
| --- | --- | --- | --- | --- | --- | --- | --- | --- | --- | --- | --- | --- | --- | --- |
| C=CCNc1nc(NCC=C)nc(N2CCC(CNC3c4ccccc4CCc4ccccc43)CC2)n1 | 29.8 | 14 | 173 | 105 | 72 | 544 | 20.5 | 126 | 96 |  |  |  |  |  |
| C=CCNc1nc(NCC=C)nc(N2CCC(NCC(c3ccccc3)S(=O)(=O)c3ccccc3)CC2)n1 (centres undefined) | 41.9 | 21.2 | 139 | 115 | 92 | 817 | 29 |  | 107 | 277 |  |  |  |  |
| CN(C)c1nc(N(C)C)nc(N2CCC(NCC3c4ccccc4CCc4ccccc43)CC2)n1 | 16.4 | 29.4 | 187 | 28 | 66 | 544 | 30.6 | 7 | 71 |  |  |  |  |  |
| C=CCNc1nc(NCC=C)nc(N2CCC(NCC3c4ccccc4CCCc4ccccc43)CC2)n1 | 44.1 | 22.3 | 2951 | 89 |  | <25 | 21.6 | 177 | 105 |  | 186 | 173 |  |  |
| C=CCNc1nc(NCC=C)nc(N2CCC(N(C)CC3c4ccccc4CCc4ccccc43)CC2)n1 | 25.6 | 17.8 | 834 | 111 | 69 | 3035 | 21.8 | 118 | 70 |  |  |  |  |  |
| C=CCNc1nc(NCC=C)nc(NCC(O)CN2CCN(C3c4ccccc4CCc4ccccc43)CC2)n1 (centres undefined) | 29.2 | 24.3 | <25 |  |  | <25 | 27.6 |  |  |  |  |  | <25 |  |
| C=CCNc1nc(NCC=C)nc(N2CCC(NCC(c3cc(OC)cc(OC)c3)c3ccccc3C)CC2)n1 (centres undefined) | 41.4 | 24.7 | 1224 | 91 |  | <25 | 26.5 | 111 | 80 |  |  |  |  |  |
| C=CCNc1nc(NCC=C)nc(N2CCC(NCC3c4ccccc4CCc4ccccc43)CC2)n1 | 53.6 | 33 | 3144 | 68 | 54 | 6021 | 38.3 | 252 | 98 |  | 167 | 161 |  |  |
| C=CCNc1nc(NCC=C)nc(N2CCC(NCC3c4ccccc4NC(=O)c4ccccc43)CC2)n1 (centres undefined) | 48.4 | 2.2 | 2 | 113 | 100 | 583 | 41.5 | 315 | 106 |  |  |  |  |  |
| C=CCNc1nc(NCC=C)nc(N2CCC(NCC3c4ccccc4CSc4ccccc43)CC2)n1 (centres undefined) | 57.3 | 33.5 | 867 | 108 | 72 | 6046 | 32.6 | 393 | 83 |  |  |  |  |  |
| C=CCNc1nc(Cl)nc(N2CCC(NCC3c4ccccc4CCc4ccccc43)CC2)n1 | 33.8 | 21.6 | 850 | 63 | 96 | 2205 | 27.5 |  | 96 | 236 |  |  |  |  |
| C=CCNc1nc(NCC=C)nc(N2CCC(NCC3c4ccccc4Oc4ccccc43)CC2)n1 | 43.9 | 19.4 | 844 | 106 | 85 | 2584 | 25.7 | 140 | 91 |  |  |  |  |  |
| C=CCNc1nc(OC)nc(N2CCC(NCC3c4ccccc4CCc4ccccc43)CC2)n1 | 40.7 | 23.9 | 1092 | 91 | 79 | 1078 | 28.5 | 138 | 86 |  |  |  |  |  |
| C=CCN(CC=C)c1nc(N(CC=C)CC=C)nc(N2CCC(NCC(c3ccccc3)c3ccccc3)CC2)n1 |  |  | 1 | 78 | 65 | 1 |  |  | 74 | 1 |  |  |  |  |
| C=CCNc1nc(NCC)nc(N2CCC(NCC3c4ccccc4CCc4ccccc43)CC2)n1 | 45.9 | 23.1 | 2499 | 58 | 64 | 10684 | 24.9 | 201 | 114 |  | 174 | 190 |  |  |
| C=CCNc1nc(NCC=C)nc(N2CCN(C3c4ccccc4CCc4ccccc43)CC2)n1 | 11.2 | 16.9 | 309 | 108 | 87 | 455 | 19.3 |  | 92 |  |  |  | 36 |  |
| C=CCNc1nc(NCC=C)nc(N2CCC(NC3CC4c5ccccc5C3c3ccccc34)CC2)n1 (centres undefined) | 43.8 | 32.9 | 1638 | 133 | 102 | 4264 | 35.9 | 118 | 98 |  |  |  |  |  |
| C=CCNc1nc(NCC=C)nc(NCCN2CCN(C3c4ccccc4CCc4ccccc43)CC2)n1 | 26.2 | 10.2 |  |  |  | <25 | 10.5 |  |  |  |  |  | <25 |  |
| C=CCNc1nc(NC)nc(N2CCC(NCC3c4ccccc4COc4ccccc43)CC2)n1 (centres undefined) | 35 | 16.8 | 600 | 107 | 75 | 2203 | 21.5 | 183 | 54 |  | 163 | 181 |  | 170 |
| C=CCNc1nc(NCC=C)nc(N2CCN(NCC3c4ccccc4CCc4ccccc43)CC2)n1 | 22.8 | 21.1 | 329 | 96 | 81 | 1159 | 28.2 |  | 87 | 93 |  |  |  |  |
| C=CCNc1nc(NCC=C)nc(N2CCC(NCC3c4ccccc4C=Cc4ccccc43)CC2)n1 | 59.2 | 24.5 | 1420 | 31 |  | <25 | 25.8 | 640 | 86 |  | 172 | 196 |  |  |
| C=CCNc1nc(NCC=C)nc(N2CCC(NC3c4ccccc4CCc4ccccc43)CC2)n1 | 34.2 | 34.3 | 755 | 74 | 91 | 1626 | 39.7 | 91 | 99 |  |  |  |  |  |
| C=CCNc1nc(NCC=C)nc(NCC2CCN(C3c4ccccc4CCc4ccccc43)CC2)n1 | 1.9 | 10.1 | 10 | 97 | 49 | 46 | 17.4 | 10 | 71 |  |  |  |  |  |
| C=CCNc1nc(NCC=C)nc(N2CCC(NCC3c4ccccc4-c4ccccc43)CC2)n1 | 20.6 | 19.6 | 170 | 42 | 75 | 589 | 23.2 | 57 | 78 |  |  |  |  |  |
